# Laboratory results reported in ChEMBL document CHEMBL1125386, “Small atrial natriuretic peptide analogues: design, synthesis, and structural requirements for guanylate cyclase activation” (J Med Chem, 1992).
# Where a SMILES comes first, the peptide text is derived from it. Bridges are numbered along the chain shown (N, C = ends).
# Legend:
# [1] = organism: Oryctolagus cuniculus; test: In vitro vasorelaxant potency at dose 10 e -8 to 10 e-4 M using rabbit aortic rings precontracted with histamine; assay type: functional; conditions: Aorta
# Procedure, shortened: (§1)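 Rabbit aortic rings (4–5 mm) in Krebs-Henseleit buffer, gassed 95:5 O2/CO2, pH 7.4, isometric tension, baseline 2 g held 2 h. Rings contracted with 3 μM histamine, then six cumulative half-log peptide increments over 90 min, range 10⁻⁸ to 10⁻⁴ M. Triplicate determinations.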
# [2] = tested on: Atrial natriuretic peptide receptor 1 (Oryctolagus cuniculus); test: Binding affinity towards the low-affinity site atrionatriuretic peptide receptor 1 of rabbit adrenal membrane
# [3] = In vitro Biological half-life in crude homogenate of rabbit renal cortex; assay type: ADME, tissue-based, Oryctolagus cuniculus
# [4] = tested on: Atrial natriuretic peptide receptor 1 (Oryctolagus cuniculus); test: Binding affinity for low-affinity site Atrial natriuretic peptide receptor 1 of rabbit adrenal membrane; conditions: Adrenal gland
# [5] = organism: Oryctolagus cuniculus; test: Compound was evaluated for the intrinsic vasorelaxation (i.vr) in a standard tissue bath preparation using rabbit aortic rings precontracted with histamine; assay type: functional, Aorta; procedure, shortened: as §1
Compound,EC50 [1] [nM],KL [4] [nM],other results
CC[C@H](C)[C@@H]1NC(=O)[C@H](CCCN=C(N)N)NC(=O)[C@H](CC(=O)O)NC(=O)[C@H]([C@@H](C)CC)NC(=O)[C@H](CCCN=C(N)N)NC(=O)CNC(=O)CNC(=O)[C@H](Cc2ccccc2)NC(=O)[C@@H](NC(=O)[C@H](CO)NC(=O)[C@@H](N)CO)CSSC[C@@H](C(=O)O)NC1=O (H-SSCFGGRIDRIC-OH; disulfide 3-12),5200,–,–
CC[C@H](C)[C@@H]1NC(=O)[C@H](CCCN=C(N)N)NC(=O)CNC(=O)CNC(=O)[C@H](Cc2ccccc2)NC(=O)CN(C)C(=O)[C@@H](NC(=O)[C@H](CO)NC(=O)[C@@H](N)CO)CSSC[C@@H](C(=O)N[C@@H](Cc2ccccc2)C(=O)N[C@@H](CCCN=C(N)N)C(=O)O)NC(=O)[C@H]([C@@H](C)CC)NC(=O)[C@H](CCCN=C(N)N)NC(=O)[C@H](CC(=O)O)NC1=O,> 1000,–,–
CC[C@H](C)[C@@H]1NC(=O)[C@@H](CCCN=C(N)N)NC(=O)CNC(=O)CNC(=O)[C@@H](Cc2ccccc2)NC(=O)C(C)NC(=O)[C@H](NC(=O)[C@H](CO)NC(=O)[C@@H](N)CO)CSSC[C@H](C(=O)N[C@H](Cc2ccccc2)C(=O)N[C@H](CCCN=C(N)N)C(=O)O)NC(=O)[C@@H]([C@@H](C)CC)NC(=O)[C@H](CCCN=C(N)N)NC(=O)[C@@H](CC(=O)O)NC1=O (stereo in doubt),360,–,KL [2]: 710 nM; half-life [3]: 5.3 min
CC[C@H](C)[C@@H]1NC(=O)[C@@H](CCCN=C(N)N)NC(=O)CNC(=O)CNC(=O)[C@@H](Cc2ccccc2)NC(=O)C(C(C)C)NC(=O)[C@H](NC(=O)[C@H](CO)NC(=O)[C@@H](N)CO)CSSC[C@H](C(=O)N[C@H](Cc2ccccc2)C(=O)N[C@H](CCCN=C(N)N)C(=O)O)NC(=O)[C@@H]([C@@H](C)CC)NC(=O)[C@H](CCCN=C(N)N)NC(=O)[C@@H](CC(=O)O)NC1=O (stereo in doubt),24,–,KL [2]: 130 nM
CC[C@H](C)[C@@H]1NC(=O)[C@H](CCCN=C(N)N)NC(=O)CNC(=O)CNC(=O)[C@H](Cc2ccccc2)NC(=O)[C@@H](NC(=O)[C@H](CO)NC(=O)[C@@H](N)CO)CSSC[C@@H](C(=O)N[C@@H](CC(N)=O)C(=O)N[C@@H](CO)C(=O)O)NC(=O)[C@H]([C@@H](C)CC)NC(=O)[C@H](CCCN=C(N)N)NC(=O)[C@H](CC(=O)O)NC1=O (H-SSCFGGRIDRICNS-OH; disulfide 3-12),> 10000,–,–
CC[C@H](C)[C@@H]1NC(=O)[C@@H](CCCN=C(N)N)NC(=O)CNC(=O)CNC(=O)[C@@H](C2CCCCC2)NC(=O)CCSSC[C@H](C(N)=O)NC(=O)[C@@H](CCCN=C(N)N)NC(=O)[C@@H](Cc2ccccc2)NC(=O)[C@@H]([C@@H](C)CC)NC(=O)[C@H](CCCN=C(N)N)NC(=O)[C@@H](CC(=O)O)NC1=O,–,6500,–
CC[C@H](C)[C@@H]1NC(=O)[C@@H](CCCN=C(N)N)NC(=O)CNC(=O)CNC(=O)[C@@H](C2CCCCC2)NC(=O)[C@H](NC(=O)[C@H](N)CCCN=C(N)N)CSSC[C@H](C(N)=O)NC(=O)[C@@H](C)NC(=O)CNC(=O)[C@@H]([C@@H](C)CC)NC(=O)[C@H](CCCN=C(N)N)NC(=O)[C@@H](CC(=O)O)NC1=O,–,1200,–
H-SSCFGGR-OH,–,–,Intrinsic vasorelaxation [5]: 0 fraction of rANP max
H-RIDRIG-OH,–,–,Intrinsic vasorelaxation [5]: 0.7 fraction of rANP max
CC[C@H](C)[C@@H]1NC(=O)[C@H](CCCN=C(N)N)NC(=O)CNC(=O)CNC(=O)[C@H](Cc2ccccc2)NC(=O)[C@@H](NC(=O)[C@H](CO)NC(=O)[C@@H](N)CO)CSSC[C@@H](C(=O)N[C@@H](Cc2ccccc2)C(=O)N[C@@H](CCCN=C(N)N)C(=O)O)NC(=O)[C@H]([C@@H](C)CC)NC(=O)[C@H](CCCN=C(N)N)NC(=O)[C@H](CC(=O)O)NC1=O,3000,–,half-life [3]: 4.7 min
NC(=O)C[C@H](N)C(=O)N[C@@H](CO)C(=O)N[C@@H](Cc1ccccc1)C(=O)N[C@@H](CCCN=C(N)N)C(=O)O (H-NSFR-OH),–,–,Intrinsic vasorelaxation [5]: 0.16 fraction of rANP max
CC[C@H](C)[C@@H]1NC(=O)[C@H](CCCN=C(N)N)NC(=O)CNC(=O)CNC(=O)[C@H](Cc2ccccc2)NC(=O)CNC(=O)[C@@H](NC(=O)[C@H](CO)NC(=O)[C@@H](N)CO)CSSC[C@@H](C(=O)N[C@@H](Cc2ccccc2)C(=O)N[C@@H](CCCN=C(N)N)C(=O)O)NC(=O)[C@H]([C@@H](C)CC)NC(=O)[C@H](CCCN=C(N)N)NC(=O)[C@H](CC(=O)O)NC1=O,120,–,half-life [3]: 3.2 min
H-SSCFG-OH,–,–,Intrinsic vasorelaxation [5]: 0.03 fraction of rANP max
CC[C@H](C)[C@H]1NC(=O)[C@H](CCCN=C(N)N)NC(=O)[C@@H](CC(=O)O)NC(=O)[C@H](Cc2ccccc2)NC(=O)[C@@H](CCCN=C(N)N)NC(=O)CNC(=O)CNC(=O)[C@@H](C2CCCCC2)NC(=O)[C@H](NC(=O)[C@H](N)CCCN=C(N)N)CSSC[C@H](C(N)=O)NC(=O)[C@@H](CCCN=C(N)N)NC(=O)[C@H](Cc2ccccc2)NC1=O,–,680,–
CC[C@H](C)[C@@H]1NC(=O)[C@H](CCCN=C(N)N)NC(=O)CNC(=O)CNC(=O)[C@H](Cc2ccccc2)NC(=O)CCNC(=O)[C@@H](NC(=O)[C@H](CO)NC(=O)[C@@H](N)CO)CSSC[C@@H](C(=O)N[C@@H](Cc2ccccc2)C(=O)N[C@@H](CCCN=C(N)N)C(=O)O)NC(=O)[C@H]([C@@H](C)CC)NC(=O)[C@H](CCCN=C(N)N)NC(=O)[C@H](CC(=O)O)NC1=O,1800,–,–
CC[C@H](C)[C@@H]1NC(=O)[C@@H](CCCN=C(N)N)NC(=O)CNC(=O)CNC(=O)[C@@H](C2CCCCC2)NC(=O)CCSSC[C@@H](C(N)=O)NC(=O)[C@@H](CCCN=C(N)N)NC(=O)[C@H](Cc2ccccc2)NC(=O)[C@@H]([C@@H](C)CC)NC(=O)[C@H](CCCN=C(N)N)NC(=O)[C@@H](CC(=O)O)NC1=O,–,1900,–
CC[C@H](C)[C@@H]1NC(=O)[C@@H](CCCN=C(N)N)NC(=O)CNC(=O)CNC(=O)[C@@H](C2CCCCC2)NC(=O)CCSSC[C@H](C(N)=O)NC(=O)[C@H](CCCN=C(N)N)NC(=O)[C@H](Cc2ccccc2)NC(=O)[C@@H]([C@@H](C)CC)NC(=O)[C@H](CCCN=C(N)N)NC(=O)[C@@H](CC(=O)O)NC1=O,–,380,–
CC[C@H](C)[C@@H]1NC(=O)[C@@H](CCCN=C(N)N)NC(=O)CNC(=O)CNC(=O)[C@@H](C2CCCCC2)NC(=O)[C@H](NC(=O)[C@H](N)CCCN=C(N)N)CSSC[C@H](C(N)=O)NC(=O)[C@@H](CCCN=C(N)N)NC(=O)[C@H](Cc2ccccc2)NC(=O)[C@@H](C)NC(=O)[C@H](CCCN=C(N)N)NC(=O)[C@@H](CC(=O)O)NC1=O,–,230,–
CC[C@H](C)[C@@H]1NC(=O)[C@H](CCCN=C(N)N)NC(=O)CNC(=O)CNC(=O)[C@@H](Cc2ccccc2)NC(=O)[C@@H](NC(=O)[C@H](CO)NC(=O)[C@@H](N)CO)CSSC[C@@H](C(=O)N[C@@H](Cc2ccccc2)C(=O)N[C@@H](CCCN=C(N)N)C(=O)O)NC(=O)[C@H]([C@@H](C)CC)NC(=O)[C@H](CCCN=C(N)N)NC(=O)[C@H](CC(=O)O)NC1=O,> 10000,–,half-life [3]: 5.8 min
CC[C@H](C)[C@@H]1NC(=O)[C@@H](CCCN=C(N)N)NC(=O)CNC(=O)CNC(=O)[C@@H](C2CCCCC2)NC(=O)[C@H](NC(=O)[C@@H](CO)NC(=O)[C@H](N)CO)CSSC[C@H](C(=O)O)NC(=O)[C@@H](CCCN=C(N)N)NC(=O)[C@H](Cc2ccccc2)NC(=O)[C@@H]([C@@H](C)CC)NC(=O)[C@H](CCCN=C(N)N)NC(=O)[C@@H](CC(=O)O)NC1=O,–,160,–
CC[C@H](C)[C@@H]1NC(=O)[C@@H](CCCN=C(N)N)NC(=O)CNC(=O)CNC(=O)[C@@H](C2CCCCC2)NC(=O)[C@H](NC(=O)[C@H](N)CCCN=C(N)N)CSSC[C@H](C(N)=O)NC(=O)[C@@H](CCCN=C(N)N)NC(=O)[C@H](Cc2ccccc2)NC(=O)[C@@H]([C@@H](C)CC)NC(=O)[C@H](CCCN=C(N)N)NC(=O)CNC1=O,–,260,–
CC[C@H](C)[C@@H]1NC(=O)[C@@H](CCCN=C(N)N)NC(=O)CNC(=O)CNC(=O)[C@@H](C2CCCCC2)NC(=O)[C@H](NC(=O)[C@H](N)CCCN=C(N)N)CSSC[C@H](C(N)=O)NC(=O)[C@@H](CCCN=C(N)N)NC(=O)[C@H]2Cc3ccccc3CN2C(=O)[C@@H]([C@@H](C)CC)NC(=O)[C@H](CCCN=C(N)N)NC(=O)[C@@H](CC(=O)O)NC1=O,–,96,–
CC[C@H](C)[C@@H]1NC(=O)[C@H]2CCCCNC(=O)C[C@@H](NC1=O)C(=O)N[C@@H](CCCN=C(N)N)C(=O)N[C@H]([C@@H](C)CC)C(=O)N[C@@H](Cc1ccccc1)C(=O)N[C@H](CCCN=C(N)N)C(=O)N[C@@H](C(N)=O)CSSC[C@@H](NC(=O)[C@H](N)CCCN=C(N)N)C(=O)N[C@H](C1CCCCC1)C(=O)NCC(=O)NCC(=O)N2,–,58,–
CC[C@H](C)[C@@H]1NC(=O)[C@H](CCCN=C(N)N)NC(=O)[C@H](CC(=O)O)NC(=O)[C@H]([C@@H](C)CC)NC(=O)[C@H](CCCN=C(N)N)NC(=O)CNC(=O)CNC(=O)[C@H](Cc2ccccc2)NC(=O)[C@@H](N)CSSC[C@@H](C(=O)O)NC1=O (H-CFGGRIDRIC-OH; disulfide 1-10),3800,–,–
CC[C@H](C)[C@@H]1NC(=O)[C@H](CCCN=C(N)N)NC(=O)CNC(=O)CNC(=O)[C@H](Cc2ccccc2)NC(=O)[C@@H](CC2CCCCC2)NC(=O)[C@@H](NC(=O)[C@H](CO)NC(=O)[C@@H](N)CO)CSSC[C@@H](C(=O)N[C@@H](Cc2ccccc2)C(=O)N[C@@H](CCCN=C(N)N)C(=O)O)NC(=O)[C@H]([C@@H](C)CC)NC(=O)[C@H](CCCN=C(N)N)NC(=O)[C@H](CC(=O)O)NC1=O,430,–,–
CC[C@H](C)[C@@H]1NC(=O)[C@H](CCCN=C(N)N)NC(=O)CNC(=O)CNC(=O)[C@H](Cc2ccccc2)NC(=O)[C@@H](N)CSSC[C@@H](C(=O)N[C@@H](Cc2ccccc2)C(=O)N[C@@H](CCCN=C(N)N)C(=O)O)NC(=O)[C@H]([C@@H](C)CC)NC(=O)[C@H](CCCN=C(N)N)NC(=O)[C@H](CC(=O)O)NC1=O (H-CFGGRIDRICFR-OH; disulfide 1-10),4900,–,–
H-FGGRIDRI-OH,–,–,Intrinsic vasorelaxation [5]: 0.57 fraction of rANP max
